The record followed here is ChEMBL document CHEMBL1123910, “Indolizidine and quinolizidine derivatives of the dopamine autoreceptor agonist 3-(3-hydroxyphenyl)-N-n-propylpiperidine (3-PPP)” (1987).

Common to all, as to assay type: functional
Assay [1] has as its system Rattus norvegicus. Put plainly: Reversal of reserpine plus alpha-Methyl-p-tyrosine-induced hypoactivity in rats was recorded after subcutaneous administration. Particulars: sc. A digest of the protocol: (§1)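 Rats pretreated with reserpine (8.2 µmol/kg = 5 mg/kg sc) 16-20 h before, and α-methyl-p-tyrosine methyl ester (813 µmol/kg = 200 mg/kg ip) 2 h before, test drug or saline. Motility measured under artificial light for 1 h from injection. Counts scored 0 (0-49), 1 (50-149) or 2 (>150). ED50 by log-probit as dose giving half-maximal score.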

Assay [2] deals with Rattus norvegicus. The assay can be described thus: Contralateral circling behavior in 6-OH-DA-lesioned rats was recorded after subcutaneous administration.
Assay [3] relates to Rattus norvegicus. The assay can be described thus: Inhibition of spontaneous locomotor activity was performed in photocell cages at 30-45 minutes after subcutaneous administration. A digest of the protocol:
(§2)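 Rats in photocell cages. Motility counted 30-45 min after sc test drug or saline. Injection volume 5 mL/kg.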

In assay [4] the test system is Rattus norvegicus. The assay can be described thus: Antagonism of apomorphine induced stereotype in rats was recorded at 30 minutes after subcutaneous administration apomorphine. Particulars: sc, 0.5 h. A digest of the protocol:
(§3)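 Rats housed in wire mesh cages from the day before. Test drug or saline given sc 30 min before apomorphine (8.2 µmol = 2.5 mg/kg, sc). Oral stereotypy (licking, biting) scored every 15 min for 90 min. ED50 taken from the 30-min post-apomorphine observation, when control activity peaked.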

Assay [5] has as its system Rattus norvegicus. Put plainly: Inhibition of spontaneous locomotor activity was performed in photocell cages. Motility was measured at […] after subcutaneous administration. The following applies: sc. In outline:
as §2

Assay [6] is filed under the species Rattus norvegicus. The assay can be described thus: Inhibition of spontaneous locomotor activity was performed in photocell cages. Motility was measured at 5 minutes. A digest of the protocol: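 Rats in photocell cages. Motility counted 5 min after sc injection of test drug. Injection volume 5 mL/kg.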
The test system of assay [7] is Rattus norvegicus. The assay can be described thus: Reversal of reserpine plus alpha-Methyl-p-tyrosine-induced hypoactivity in rats was recorded at 1 hr after subcutaneous administration. Particulars: sc. A digest of the protocol: as §1
The subject of assay [8] is Rattus norvegicus. Put plainly: Antagonism of apomorphine induced stereotype in rats was recorded at 30 minutes after subcutaneous administration of apomorphine. The following applies: sc, 0.5 h. A digest of the protocol:
as §3

For assay [9], the system named is Rattus norvegicus. Put plainly: Reversal of reserpine plus alpha-Methyl-p-tyrosine-induced hypoactivity in rats was recorded at 1 h after administration. In outline:
as §1

Assay [10] deals with Rattus norvegicus. Put plainly: Inhibition of spontaneous locomotor activity was performed in photocell cages. Motility was measured at […] after subcutaneous administration; value ranges from 4.2-11. The following applies: sc. A digest of the protocol:
as §2

Assay [11] concerns Rattus norvegicus. Put plainly: Antagonism of apomorphine induced stereotype was recorded at 30 minutes after apomorphine subcutaneous administration. Particulars: sc, 0.5 h. In outline:
as §3

The species entered for assay [12] is Rattus norvegicus. Put plainly: Reversal of reserpine plus alpha-Methyl-p-tyrosine-induced hypoactivity in rats was recorded. A digest of the protocol:
as §1

Assay [13] relates to Rattus norvegicus. Put plainly: Ispilateral circling behavior in 6-OH-DA-lesioned rats was recorded after subcutaneous administration. Particulars: sc.
For assay [14], the system named is Rattus norvegicus. The assay can be described thus: Antagonism of apomorphine induced stereotype in rats was recorded after subcutaneous administration of apomorphine. The following applies: sc. A digest of the protocol:
as §3

[15] abbreviates: Rattus norvegicus, sc, read-out: ED50.

Take `Oc1cccc(C2CCCN3CCCC23)c1` (single isomer, unassigned; (+)): the ED50 is 150 µmol/kg in the assay on Rattus norvegicus [1], 7.1 µM/kg in the assay with Rattus norvegicus [2], 3.9 µM/kg with Rattus norvegicus [3] and more than 157 µmol/kg with Rattus norvegicus [4].

For `CN1CCc2cccc3c2[C@H]1Cc1ccc(O)c(O)c1-3` [APOMORPHINE], the ED50 with Rattus norvegicus [5] turned out to be 0.64 µmol/kg; in the assay with Rattus norvegicus [2] (setting [15]) it was 0.058 µmol/kg; in the assay filed under Rattus norvegicus [6], 0.092 µmol/kg; in the assay with Rattus norvegicus [7] it was 0.27 µmol/kg.

Turning to `Oc1cccc(C2CCC3CCCN3C2)c1` (stereo not drawn), the ED50 in the assay on Rattus norvegicus [2] (setting [15]) and with Rattus norvegicus [3] (setting [15]) was more than 67 µmol/kg in each case.

On to `Oc1cccc(C2CCCN3CCCC23)c1` (single isomer, unassigned; (-)), for which the results for the ED50 with Rattus norvegicus [8], in the assay with Rattus norvegicus [2] and with Rattus norvegicus [3] were 100 µmol/kg, more than 79 µM/kg and 40 µM/kg, respectively.

On to `Oc1cccc(C2CCCN3CCCC23)c1` (stereo in doubt; 19a), for which the ED50 with Rattus norvegicus [2] and with Rattus norvegicus [3] was more than 67 µM/kg in each case.

In the case of `CCCN1CCCC(c2cccc(O)c2)C1` (stereo not drawn), the ED50 in the assay on Rattus norvegicus [8] is more than 67 µmol/kg; in the assay on Rattus norvegicus [2] (setting [15]) it was 1.7 µmol/kg; in the assay with Rattus norvegicus [3] (setting [15]), 3.4 µmol/kg.

On to `CCCN1CCC[C@@H](c2cccc(O)c2)C1` [PRECLAMOL], for which the ED50 in the assay with Rattus norvegicus [9] was more than 67 µmol/kg; in the assay with Rattus norvegicus [10] it was 11 µmol/kg; in the assay with Rattus norvegicus [2] (setting [15]), 0.77 µmol/kg; in the assay filed under Rattus norvegicus [6], 1.9 µmol/kg; with Rattus norvegicus [4] it was 33 µmol/kg.

Take `CCCN1CCC[C@H](c2cccc(O)c2)C1`: the figures for the ED50 in the assay on Rattus norvegicus [8], in the assay on Rattus norvegicus [9] and with Rattus norvegicus [2] (setting [15]) were 63 µmol/kg, 40 µmol/kg and 1.9 µmol/kg, respectively.

Consider `Oc1cccc(C2=CCCN3CCCCC23)c1` (stereo not drawn), for which the ED50 in the assay with Rattus norvegicus [2] (setting [15]) was more than 87 µmol/kg; in the assay on Rattus norvegicus [7] it was more than 87 µmol/kg; with Rattus norvegicus [11], 34 µmol/kg; in the assay on Rattus norvegicus [3] (setting [15]) it was 8.5 µmol/kg.

As for `Oc1cccc(C2CCCN3CCCCC23)c1` (single isomer, unassigned; 20a), the ED50 with Rattus norvegicus [2] and in the assay on Rattus norvegicus [3] was more than 64 µM/kg each time.

As to `Oc1cccc(C2CCCN3CCCCC23)c1` (single isomer, unassigned; 20e), the figures for the ED50 with Rattus norvegicus [2] (setting [15]) and with Rattus norvegicus [3] (setting [15]) were more than 87 µmol/kg and 63 µmol/kg, respectively.

As to `Oc1cccc(C2CCC3CCCCN3C2)c1` (stereo not drawn) [listing 1 of 2 here], the ED50 in the assay listed under Rattus norvegicus [12] was more than 62 µmol/kg; in the assay with Rattus norvegicus [13], 9.3 µmol/kg; in the assay with Rattus norvegicus [3] (setting [15]) it was more than 64 µmol/kg.

On to `Oc1cccc(C2CCC3CCCN3C2)c1` (single isomer, unassigned), for which the ED50 in the assay on Rattus norvegicus [3] (sc) is more than 67 µmol/kg.

Turning to `Oc1cccc(C2CCC3CCCCN3C2)c1` (stereo not drawn) [listing 2 of 2 here], the ED50 in the assay with Rattus norvegicus [2] (setting [15]) was more than 64 µmol/kg; in the assay on Rattus norvegicus [3] (sc), more than 62 µmol/kg.

With `Oc1cccc(C2CCCN3CCCC23)c1` (stereo in doubt; 19e), the ED50 was more than 134 µmol/kg in the assay with Rattus norvegicus [14], 13 µM/kg in the assay with Rattus norvegicus [2] and 7.5 µmol/kg in the assay on Rattus norvegicus [3] (sc).
